The species named for experiment [1] is Canis familiaris. Nature of the experiment: Percent change of resting potential at 3 x 10e-4 M in Canine Purkinje fibers. It is filed as functional, Canis lupus familiaris, Purkinje fiber. The gist of the method: (§1)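 Canine Purkinje fibres superfused with Tyrode's solution (K+ 4.0, Mg2+ 1.0, Ca2+ 4.0, HCO3- 18.0, glucose 5.5 mM), paced at 1000 ms cycle length with 0.5-ms pulses at 1.5× threshold. Transmembrane potentials were recorded with 3 M KCl microelectrodes. Drug was added to the superfusate at 3 × 10^-4 M final and read at stable effect (~30 min). Each cell served as its own control. Values are mean ± SEM, four or five experiments, five tissues per drug from different dogs. Compared by ANOVA/Fisher's LSD.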

The test system of experiment [2] is Rattus norvegicus. In words: Plasma concentration in rat 2 hr after administration at a dose of 25 mg/kg. Type of experiment: functional, organism-based. Further details: dose 25 mg/kg. The procedure, abridged: (§2)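 Fischer 344 rats were given 25 mg/kg in water iv via the jugular vein, three per group. Plasma was taken by cardiac puncture at set times. Parent drug and N-acetyl metabolite were quantified by GC with a nitrogen-phosphorus detector after alkaline extraction with an internal standard. The assay was linear 1–10 µg/mL. Values are mean ± SEM.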

The test system of experiment [3] is Canis familiaris. Nature of the experiment: Effect on ouabain-induced arrhythmias in pentobarbital anesthetized dogs. Type of experiment: functional, Canis lupus familiaris. The gist of the method:
(§3)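 Male beagles (12–15 kg) were given pentobarbital 35 mg/kg iv plus 5 mg/kg 15 min later. Ouabain went into the cephalic vein at 50 µg/kg, then 10 µg/kg every 15 min (extra 5 µg/kg if needed) until arrhythmia was sustained. After 30 min of arrhythmia, drug in water was infused iv at 200 µg/kg/min, raised to 500 µg/kg/min after 10 min, until conversion to sinus rhythm. n = 5.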

The species named for experiment [4] is Canis familiaris. Nature of the experiment: Percent change of effective refractory period at 3 x 10e-4 M, in Canine Purkinje fibers. It is filed as functional, Canis lupus familiaris, Purkinje fiber. The procedure, abridged:
as §1

Experiment [5] concerns Canis familiaris. In words: Maximal upstroke velocity when 3*10e-4 M compound was administered in Canine Purkinje fibers. It is filed as functional. As to conditions: Canis lupus familiaris; Purkinje fiber. The procedure, abridged:
as §1

The species named for experiment [6] is Canis familiaris. In words: Percent change of action potential duration at 3 x 10e-4 M, measured at 70% repolarization. It is filed as functional, Canis lupus familiaris. The gist of the method:
as §1

For experiment [7], the system named is Canis familiaris. In words: Resting potential when no compound was administered in Canine Purkinje fibers. It is filed as functional, Canis lupus familiaris, Purkinje fiber. The procedure, abridged:
as §1

For experiment [8], the species on record is Canis familiaris. In words: Effective refractory period at 3 x 10e-4 M in Canine Purkinje fibers. It is filed as functional, Canis lupus familiaris, Purkinje fiber. The procedure, abridged:
as §1

The species entered for experiment [9] is Canis familiaris. Nature of the experiment: Action potential duration at 3 x 10e-4 M measured at 95% repolarization in Canine Purkinje fibers. Type of experiment: functional, Canis lupus familiaris, Purkinje fiber. The procedure, abridged: as §1
Experiment [10] has as its system Rattus norvegicus. In words: Plasma concentration in rat 4 hr after administration at a dose of 25 mg/kg. Type of experiment: functional, organism-based. Further details: dose 25 mg/kg. The gist of the method: as §2
Experiment [11] relates to Canis familiaris. Nature of the experiment: Percent change in maximal upstroke velocity when 3*10e-4 M compound was administered in Canine Purkinje fibers. Type of experiment: functional. Particulars: Canis lupus familiaris; Purkinje fiber. The procedure, abridged:
as §1

In experiment [12] the test system is Rattus norvegicus. In words: Plasma concentration in rat 30 minutes after administration at a dose of 25 mg/kg. Type of experiment: functional, organism-based. Details: dose 25 mg/kg. The gist of the method: as §2
The species named for experiment [13] is Canis lupus familiaris. Nature of the experiment: Sodium channel inactivating potency in the absence of compound (control). Type of experiment: functional. The gist of the method:
(§4)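 Recovery from sodium-channel inactivation in paced canine Purkinje fibres: a premature S2 stimulus was given immediately after full repolarization. It was expressed as the ratio of premature to paced action potential rate of rise. Drug was present at 3 × 10^-4 M final, read after ~30 min. Each cell was its own control. Values are mean ± SEM, four or five experiments.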

Experiment [14] concerns Canis familiaris. Nature of the experiment: Maximal upstroke velocity when no compound was administered in Canine Purkinje fibers. It is filed as functional. As to conditions: Canis lupus familiaris; Purkinje fiber. The gist of the method:
as §1

Experiment [15] deals with Canis familiaris. In words: Amplitude when no compound was administered in Canine Purkinje fibers. Type of experiment: functional, Canis lupus familiaris, Purkinje fiber. The gist of the method: as §1
The test system of experiment [16] is Canis familiaris. Nature of the experiment: Action potential duration when no compound was administered in Canine Purkinje fibers measured at 95% repolarization. Type of experiment: functional, Canis lupus familiaris, Purkinje fiber. The procedure, abridged:
as §1

The species entered for experiment [17] is Canis lupus familiaris. In words: (§5) Sodium channel inactivating potency at 3*10e-4 M. Type of experiment: functional. The gist of the method: as §4
Experiment [18] deals with Canis familiaris. Nature of the experiment: Action potential duration when no compound was administered in Canine Purkinje fibers measured at 70% repolarization. It is filed as functional, Canis lupus familiaris, Purkinje fiber. The procedure, abridged:
as §1

Experiment [19] has as its system Canis familiaris. Nature of the experiment: Effect on conversion dose required for arrhythmias in pentobarbital anesthetized dogs. It is filed as functional, Canis lupus familiaris. The procedure, abridged: as §3
In experiment [20] the test system is Canis familiaris. Nature of the experiment: Effective refractory period when no compound was administered in Canine Purkinje fibers. It is filed as functional, Canis lupus familiaris, Purkinje fiber. The gist of the method: as §1
The species named for experiment [21] is Canis familiaris. Nature of the experiment: Action potential duration at 3 x 10e-4 M measured at 70% repolarization. Type of experiment: functional, Canis lupus familiaris. The gist of the method: as §1
The species named for experiment [22] is Canis familiaris. Nature of the experiment: Resting potential at 3 x 10e-4 M in Canine Purkinje fibers. Type of experiment: functional, Canis lupus familiaris, Purkinje fiber. The gist of the method: as §1
The species entered for experiment [23] is Canis familiaris. In words: Percent change of action potential duration at 3 x 10e-4 M, measured at 95% repolarization in Canine Purkinje fibers. It is filed as functional, Canis lupus familiaris, Purkinje fiber. The procedure, abridged: as §1
Experiment [24] is filed under the species Canis familiaris. Nature of the experiment: Amplitude at 3 x 10e-4 M concentration in Canine Purkinje fibers. It is filed as functional, Canis lupus familiaris, Purkinje fiber. The gist of the method:
as §1

The species named for experiment [25] is Canis familiaris. In words: Percent change of amplitude at 3 x 10e-4 M concentration in Canine Purkinje fibers. Type of experiment: functional, Canis lupus familiaris, Purkinje fiber. The procedure, abridged: as §1
Experiment [26] is filed under the species Canis lupus familiaris. Described as §5. Type of experiment: functional. The gist of the method: as §4
This is another data set of the same source.

On to `CCN(CC)CCNC(=O)c1ccc(N)cc1` [PROCAINAMIDE], for which the Resting potential in the experiment filed under Canis familiaris [1] was -2%; in the experiment on Canis familiaris [7], -93 mV; in the experiment filed under Canis familiaris [22], -91 mV. In addition, the values for the Plasma concentration in the experiment with Rattus norvegicus [2], in the experiment on Rattus norvegicus [10] and in the experiment on Rattus norvegicus [12] were 0.36 µg/mL, 2.3 µg/mL and 2.29 µg/mL, respectively. The molecule further displayed an Ouabain dose in the experiment on Canis familiaris [3] of 68 µg/kg. Also, the ERP in the experiment filed under Canis familiaris [4] turned out to be 6%; in the experiment listed under Canis familiaris [8], 321 ms; in the experiment with Canis familiaris [20], 308 ms. Moreover, the Vmax with Canis familiaris [5] was 345 V s-1; in the experiment with Canis familiaris [11], -31%; in the experiment on Canis familiaris [14], 501 V s-1. Also, the APD70 was 1% in the experiment listed under Canis familiaris [6], 285 ms in the experiment with Canis familiaris [18] and 284 ms in the experiment filed under Canis familiaris [21]. For the same molecule, the APD95 in the experiment filed under Canis familiaris [9] came out at 361 ms; with Canis familiaris [16] it was 347 ms; in the experiment listed under Canis familiaris [23], 5%. Also, the Na+ inactivation came to 1 in the experiment filed under Canis lupus familiaris [13] and 0.96 in the experiment listed under Canis lupus familiaris [17]. Also, the Amplitude is 127 mV in the experiment on Canis familiaris [15], 119 mV in the experiment listed under Canis familiaris [24] and -7% in the experiment filed under Canis familiaris [25]. Also, the Na+ inactivation change in the experiment filed under Canis lupus familiaris [17] was -3%. In the experiment with Canis familiaris [19], this molecule displayed a Conversion dose of 19 mg/kg.
Turning to `CCN(CC)CCNC(=O)c1cc(C)c(N)c(C)c1`, the Resting potential is -12% in the experiment listed under Canis familiaris [1], -92 mV in the experiment with Canis familiaris [7] and -81 mV in the experiment filed under Canis familiaris [22]. The Ouabain dose in the experiment with Canis familiaris [3] was found to be 69 µg/kg. For the same molecule, the ERP in the experiment listed under Canis familiaris [4] was -18%; in the experiment filed under Canis familiaris [8], 282 ms; in the experiment on Canis familiaris [20], 351 ms. Besides, the Vmax was 387 V s-1 in the experiment with Canis familiaris [5], -38% in the experiment with Canis familiaris [11] and 632 V s-1 in the experiment on Canis familiaris [14]. For the same molecule, the APD70 was -37% in the experiment listed under Canis familiaris [6], 363 ms in the experiment with Canis familiaris [18] and 227 ms in the experiment filed under Canis familiaris [21]. In addition, the APD95 in the experiment listed under Canis familiaris [9] is 353 ms; with Canis familiaris [16], 426 ms; in the experiment listed under Canis familiaris [23], -17%. Further, the results for the Na+ inactivation in the experiment filed under Canis lupus familiaris [13], in the experiment filed under Canis lupus familiaris [17] and in the experiment listed under Canis lupus familiaris [26] were 0.99, 0.91 and -7%, respectively. For the same molecule, the Amplitude in the experiment with Canis familiaris [15] was 131 mV; in the experiment listed under Canis familiaris [24], 117 mV; in the experiment filed under Canis familiaris [25] it was -11%. Also, the Conversion dose with Canis familiaris [19] was 14.3 mg/kg.
`CCN(CC)CCNC(=O)c1ccc(N)c(C)c1`: the Resting potential is -4% in the experiment listed under Canis familiaris [1], -89 mV in the experiment with Canis familiaris [7] and -85 mV in the experiment filed under Canis familiaris [22]. The molecule also showed an Ouabain dose in the experiment on Canis familiaris [3] of 65 µg/kg. The ERP is -6% in the experiment filed under Canis familiaris [4], 283 ms in the experiment filed under Canis familiaris [8] and 303 ms in the experiment on Canis familiaris [20]. In addition, the Vmax was 282 V s-1 with Canis familiaris [5], -39% with Canis familiaris [11] and 462 V s-1 in the experiment on Canis familiaris [14]. Further, the APD70 in the experiment filed under Canis familiaris [6] is -16%; in the experiment with Canis familiaris [18], 292 ms; in the experiment filed under Canis familiaris [21], 244 ms. Moreover, the APD95 in the experiment listed under Canis familiaris [9] was 336 ms; in the experiment with Canis familiaris [16], 363 ms; in the experiment filed under Canis familiaris [23], -7%. Also, the Na+ inactivation in the experiment filed under Canis lupus familiaris [13] is 0.96; in the experiment filed under Canis lupus familiaris [17], 0.88; in the experiment filed under Canis lupus familiaris [26], -9%. Besides, the Amplitude is 129 mV with Canis familiaris [15], 114 mV in the experiment filed under Canis familiaris [24] and -12% in the experiment listed under Canis familiaris [25]. In the experiment with Canis familiaris [19], the Conversion dose was determined as 18.3 mg/kg.

(Values after ChEMBL document CHEMBL1124144, “Electrophysiologic and antiarrhythmic activities of 4-amino-N-[2-(diethylamino)ethyl]-3,5-dimethylbenzamide, a sterically hindered procainamide analogue” (1988).)
